These results are taken from ChEMBL document CHEMBL1127676, “Structure-activity relationships in a series of 5-[(2,5-dihydroxybenzyl)amino]salicylate inhibitors of EGF-receptor-associated tyrosine kinase: importance of additional hydrophobic aromatic interactions” (J Med Chem, 1994).

Each structure is given as a SMILES string.

Assay [1] deals with T1, Epidermal growth factor receptor (Homo sapiens, UniProt P00533). To be noted: ER 22; 10 uM.
For assay [2], the target named is T1, Epidermal growth factor receptor. In words: Inhibitory potency against protein tyrosine kinase activity associated with EGFR was evaluated using ER 22 cell membrane.
Assay [3] shares this target. To be noted: ER 22; 100 uM.
A short description of assay [4]: Inhibition of PKA(protein kinase-A).
The target in another assay is Protein kinase C (PKC). Description: Inhibition of rat PKC(protein kinase-C). Type of assay: protein assay. In outline: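 PKC partially purified from rat brain by DEAE-cellulose chromatography and assayed in vitro with a commercial PKC assay kit; inhibitors tested for inhibition of the kinase activity.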
In assay [5] the target is T1, Epidermal growth factor receptor. To be noted: ER 22; 10 uM. The source holds these as a separate data set.
Assay [6] has the same target. To be noted: 5 uM.
Assay [7] has the same target. Description: Inhibition of EGFR(epidermal growth factor receptor) autophosphorylation in ER22 cell membranes.
The target is the same in assay [8]. To be noted: 20 uM.
For assay [9] the target is unchanged. To be noted: ER 22; 10 uM. The source holds these as a separate data set.
Assay [10] shares this target. To be noted: ER 22; 10 uM. The source holds these as a separate data set.

T1 sequence (P00533 whole entry): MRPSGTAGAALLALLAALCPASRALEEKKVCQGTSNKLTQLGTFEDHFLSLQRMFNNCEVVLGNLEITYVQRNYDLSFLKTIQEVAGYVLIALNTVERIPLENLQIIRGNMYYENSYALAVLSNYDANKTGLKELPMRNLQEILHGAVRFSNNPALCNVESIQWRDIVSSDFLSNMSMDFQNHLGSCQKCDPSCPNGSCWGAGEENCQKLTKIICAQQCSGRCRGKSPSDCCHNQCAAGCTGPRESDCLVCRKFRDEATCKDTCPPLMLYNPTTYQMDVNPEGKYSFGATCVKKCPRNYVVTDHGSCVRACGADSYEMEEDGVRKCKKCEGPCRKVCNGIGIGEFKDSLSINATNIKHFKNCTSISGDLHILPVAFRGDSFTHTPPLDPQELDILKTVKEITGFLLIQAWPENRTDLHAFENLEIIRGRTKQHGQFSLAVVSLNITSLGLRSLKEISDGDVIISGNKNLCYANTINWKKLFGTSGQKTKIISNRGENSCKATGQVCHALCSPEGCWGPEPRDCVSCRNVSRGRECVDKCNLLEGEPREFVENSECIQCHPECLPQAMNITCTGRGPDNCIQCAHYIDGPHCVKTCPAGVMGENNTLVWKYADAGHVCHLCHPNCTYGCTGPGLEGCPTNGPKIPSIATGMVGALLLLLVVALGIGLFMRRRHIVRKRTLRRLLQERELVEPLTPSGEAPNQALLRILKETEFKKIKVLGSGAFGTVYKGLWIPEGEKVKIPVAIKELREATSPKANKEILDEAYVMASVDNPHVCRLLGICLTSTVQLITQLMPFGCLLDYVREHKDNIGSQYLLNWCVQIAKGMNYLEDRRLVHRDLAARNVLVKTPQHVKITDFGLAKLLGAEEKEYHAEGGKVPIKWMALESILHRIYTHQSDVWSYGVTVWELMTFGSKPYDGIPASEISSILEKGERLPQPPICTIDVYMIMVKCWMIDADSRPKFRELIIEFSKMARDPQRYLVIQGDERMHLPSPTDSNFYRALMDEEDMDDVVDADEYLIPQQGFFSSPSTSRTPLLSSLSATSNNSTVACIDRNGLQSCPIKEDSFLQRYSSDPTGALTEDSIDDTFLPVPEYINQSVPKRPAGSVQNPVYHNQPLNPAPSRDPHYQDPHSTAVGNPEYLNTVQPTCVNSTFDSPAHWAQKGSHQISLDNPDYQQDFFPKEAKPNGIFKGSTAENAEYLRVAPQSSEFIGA

In general, inhibition refers to the change of the read-out against control, counted positive when it falls. Low values mean little suppression, high ones strong suppression. On to `CC(C)(C)ONC(=O)c1cc(/N=C/c2cc(O)ccc2O)ccc1O`, for which the inhibition in assay [1] was 20%.

In general, IC50 refers to the concentration at which inhibition is half-maximal. The low end stands for inhibition by little substance, the high end for a need for much substance. In the case of `O=C(OCCCCc1ccccc1)c1cc(NCc2cc(O)ccc2O)ccc1O`, it took 400 nM to reach half-maximal inhibition in assay [2] (IC50).

For `CCOP(=O)(Cc1cc(/N=C/c2cc(O)ccc2O)ccc1O)OCC`, in assay [2], the IC50 is > 100000 nM.

For `Cc1cc(C)cc(COC(=O)c2cc(NCc3cc(O)ccc3O)ccc2O)c1`, the IC50 in [2] is 3000 nM.

In the case of `CC(CCOC(=O)c1cc(NCc2cc(O)ccc2O)ccc1O)CC(C)(C)C` (centres undefined), the IC50 in assay [2] is > 1000 nM.

As for `CONC(=O)c1cc(/N=C/c2cc(O)ccc2O)ccc1O`, the half-maximal inhibitory concentration (IC50) in assay [2] amounted to 27000 nM.

Take `O=C(Oc1ccccc1)c1cc(NCc2cc(O)ccc2O)ccc1O`: it took 70 nM to reach half-maximal inhibition in [2] (IC50).

In [2], `CCOC(=O)Cc1cc(NCc2cc(O)ccc2O)ccc1O` returned an IC50 of 7000 nM.

`O=C(OC/C=C/c1ccccc1)c1cc(NCc2cc(O)ccc2O)ccc1O` displayed a half-maximal inhibitory concentration (IC50) in assay [2] of 1300 nM.

Consider `O=C(OCc1ccccc1)c1cc(NCc2cc(O)ccc2O)ccc1O`, for which the IC50 in [2] came to 80 nM.

`COC(=O)Cc1cc(NCc2cc(O)ccc2O)ccc1O` had an IC50 in assay [2] of 3000 nM.

`O=C(OCC1CCCCC1)c1cc(NCc2cc(O)ccc2O)ccc1O` gave an IC50 in [2] of 1200 nM.

For the molecule `COC(=O)c1cc(/N=C/c2cc(O)ccc2O)ccc1O`, the inhibition in assay [3] worked out at 56%.

`O=C(Cc1cc(NCc2cc(O)ccc2O)ccc1O)NOCc1ccccc1` yielded an IC50 in assay [2] of 1000 nM. This counts as single-digit micromolar.

With `CCOC(=O)c1cc(/N=C/c2cc(O)ccc2O)ccc1O`, the concentration for half-maximal inhibition (IC50) in assay [2] turned out to be 50000 nM.

For the molecule `CC(C)c1ccc(COC(=O)c2cc(NCc3cc(O)ccc3O)ccc2O)cc1`, half-maximal inhibition in assay [2] (IC50) required 1000 nM.

For `CCCCCCCCCCCCCCCCOC(=O)c1cc(NCc2cc(O)ccc2O)ccc1O`, the IC50 in [2] was > 5000 nM.

`O=C(Oc1cccc(O)c1)c1cc(NCc2cc(O)ccc2O)ccc1O`: inhibition in assay [2] was half-maximal at 90 nM (IC50).

`O=C(O)c1cc(NCc2cc(O)ccc2O)ccc1O` [LAVENDUSTIN C]: the IC50 (in [4]; on Protein kinase C (PKC)) was > 100 µM each time.

On to `O=C(NO)c1cc(NCc2cc(O)ccc2O)ccc1O`, for which, in [2], the IC50 was found to be 400 nM.

In assay [2], `CC(C)(C)ONC(=O)Cc1cc(/N=C/c2cc(O)ccc2O)ccc1O` displayed an IC50 of 31000 nM.

`COC(=O)Cc1cc(/N=C/c2cc(O)ccc2O)ccc1O`: the IC50 in assay [2] stood at 100000 nM.

`O=C(NOCc1ccccc1)c1cc(NCc2cc(O)ccc2O)ccc1O` showed an IC50 in assay [2] of 50 nM.

As for `O=C(Oc1cccc2ccccc12)c1cc(NCc2cc(O)ccc2O)ccc1O`, inhibition in assay [2] was half-maximal at 110 nM (IC50). This IC50 lies about 2.2-fold higher than the previous one.

Regarding `CC(C)(C)CCOC(=O)c1cc(NCc2cc(O)ccc2O)ccc1O`, the IC50 in assay [2] came out at 700 nM. Compared with the last molecule, the IC50 is about 6.4-fold higher.

As for `CC(COC(=O)c1cc(/N=C/c2cc(O)ccc2O)ccc1O)CC(C)(C)C` (centres undefined), the IC50 in [2] was > 10000 nM.

In assay [2], `CONC(=O)c1cc(NCc2cc(O)ccc2O)ccc1O` returned an IC50 of 300 nM.

As for `O=C(NOCc1ccccc1)c1cc(/N=C/c2cc(O)ccc2O)ccc1O`, the results for the inhibition in [5] and in assay [6] were 8% and 43%, respectively.

`CC(COC(=O)c1cc(NCc2cc(O)ccc2O)ccc1O)CC(C)(C)C` (centres undefined): the IC50 in [2] is ~4000 nM; in assay [4], 10 µM; in [7], 8000 nM; on Protein kinase C (PKC) it was 300 µM.

On to `CC(C)CCCC(C)CCOC(=O)c1cc(NCc2cc(O)ccc2O)ccc1O` (centres undefined), for which the results for the half-inhibitory concentration (IC50) in [2], in assay [4] and in [7] were 7000 nM, 10 µM and 25000 nM, respectively.

Take `O=C(Oc1ccc2ccccc2c1)c1cc(NCc2cc(O)ccc2O)ccc1O`: in assay [2], the IC50 was 90 nM.

Turning to `O=C(O)c1cc(/N=C/c2cc(O)ccc2O)ccc1O`, the IC50 in [2] was 5000 nM.

`CCOC(=O)Cc1cc(/N=C/c2cc(O)ccc2O)ccc1O`: in assay [2], the concentration for half-maximal inhibition (IC50) came out at 100000 nM.

Take `CCOP(=O)(Cc1cc(NCc2cc(O)ccc2O)ccc1O)OCC`: 4000 nM corresponded to half-maximal inhibition in [2] (IC50).

Take `O=C(OCCC12C[C@H]3C[C@@H](C1)C[C@@H](C2)C3)c1cc(NCc2cc(O)ccc2O)ccc1O`: in assay [2], the IC50 was > 5000 nM.

`CC(C)(C)ONC(=O)Cc1cc(NCc2cc(O)ccc2O)ccc1O`: inhibition in assay [2] was half-maximal at 5000 nM (IC50).

Turning to `O=C(Oc1ccc(-c2ccccc2)cc1)c1cc(NCc2cc(O)ccc2O)ccc1O`, in [2], the midpoint of inhibition, the IC50, lay at 5000 nM.

`CC(CCOC(=O)c1cc(NCc2cc(O)ccc2O)ccc1O)c1ccccc1` (centres undefined): 400 nM corresponded to half-maximal inhibition in assay [2] (IC50).

In the case of `O=C(O)Cc1cc(/N=C/c2cc(O)ccc2O)ccc1O`, the IC50 in assay [2] amounted to 35000 nM.

As to `CC(COC(=O)c1cc(NCc2cc(O)ccc2O)ccc1O)Cc1ccccc1` (centres undefined), inhibition in assay [2] was half-maximal at 360 nM (IC50).

In [2], `O=C(Cc1cc(/N=C/c2cc(O)ccc2O)ccc1O)NOCc1ccccc1` registered an IC50 of 50000 nM.

`CC(C)(C)ONC(=O)c1cc(NCc2cc(O)ccc2O)ccc1O` yielded an inhibition in assay [8] of 35%. Moreover, in assay [2], the IC50 was determined as 100 nM.

For `CC(C)(C)OC(=O)c1cc(NCc2cc(O)ccc2O)ccc1O`, the IC50 in assay [2] came out at 1000 nM.

On to `COC(=O)c1cc(NCc2cc(O)ccc2O)ccc1O`, for which the IC50 in assay [2] was 600 nM; in [4] it was 150 µM; in [7] it was 1000 nM; on Protein kinase C (PKC) it was 400 µM.

On to `CC(C)(C)CCOC(=O)c1cc(/N=C/c2cc(O)ccc2O)ccc1O`, for which the inhibition in assay [9] worked out at 10%.

`O=C(O)Cc1cc(NCc2cc(O)ccc2O)ccc1O` came in with an IC50 in assay [2] of 6000 nM. That is a single-digit micromolar value.

For `O=C(OCCCc1ccccc1)c1cc(NCc2cc(O)ccc2O)ccc1O`, the IC50 was 30 nM in [2], 11 µM in [4], 700 nM in [7] and > 20 µM on Protein kinase C (PKC).

In the case of `CC(C)(C)OC(=O)c1cc(/N=C/c2cc(O)ccc2O)ccc1O`, the inhibition in assay [1] is 15%.

Molecule `O=P(O)(O)Cc1cc(NCc2cc(O)ccc2O)ccc1O` came in with an IC50 in [2] of 3000 nM.

Take `O=C(OCCc1ccccc1)c1cc(NCc2cc(O)ccc2O)ccc1O`: the IC50 is 130 nM in assay [2], 4 µM in [4] and 200 nM in assay [7].

As for `CCOC(=O)c1cc(NCc2cc(O)ccc2O)ccc1O`, in [2], the IC50 is 400 nM.

`CC(CCOC(=O)c1cc(/N=C/c2cc(O)ccc2O)ccc1O)CC(C)(C)C` (centres undefined): the inhibition in [1] worked out at 20%.

In assay [10], `CC(C)CCCC(C)CCOC(=O)c1cc(/N=C/c2cc(O)ccc2O)ccc1O` (centres undefined) displayed an inhibition of 20%.
